Results as given in PubChem BioAssay.
Unmarked numbers belong to inactive results. Records with an inconclusive call do not appear. Active and inactive are the calls of the source.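 Rule for the calls, unless noted: active = cell viability at or below a set limit in both duplicate runs, the limit being the all-compound median minus 4 SD (cut at about 23% in these data, passing the limit was not always enough); inconclusive = no clear call, values can overlap the other calls; inactive = the rest.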

What was measured:
[1] = S. cerevisiae growth inhibition in permissive medium (OD615), pilot counter-assay for S. cerevisiae lifespan shortening project, permissive growth control (AID 705;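 active = growth inhibition above 25% in both replicates, a cutoff set 3 SD above the mean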); conditions: OD615, 24 h, at 10 µM, active compounds read high
Method in brief: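 assay system = Saccharomyces cerevisiae strain carrying genetically modified DeaD replicative-lifespan system | medium = SC raffinose/galactose permissive medium | dosing = 10 µM single dose, 0.25% DMSO | schedule = 24 h compound exposure at 30 °C after 4 h pre-growth | measured by = OD at 615 nm | read-out basis = growth inhibition from lowered OD615 after 24 h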

[2] = S. cerevisiae growth inhibition in restrictive medium, OD615, pilot screen, restrictive growth control, yeast lifespan reduction project (AID 706;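 active = growth inhibition above a set limit, 3 SD over mean compound inhibition, in both replicates, cut at about 43% in these data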;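 note: modified DeaD lifespan yeast strain shifted to restrictive glucose medium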); conditions: OD615, 48 h, at 10 µM, active compounds read high
Method in brief: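 Buffer or medium: CSMM-D glucose medium. Material: genetically modified Saccharomyces cerevisiae, DeaD replicative lifespan assay strain. Times: 48 h compound exposure at 30 °C. Measured by: optical density at 615 nm.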

[3] = doxorubicin toxicity protection in MRP-1 cells – H69AR cells, CellTiter-Glo, duplicate, MRP-1 activator project, pilot screen (AID 807;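 active = viability increase at or above a cutoff of the median across tested compounds plus 3 SD, cut at about 8.5% in these data, passing the limit was not always enough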;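 note: compound pretreatment 18-22 h then 72 h combined with doxorubicin; 0% = doxorubicin alone and 100% = vehicle without doxorubicin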); conditions: H69AR viability with doxorubicin, CellTiter-Glo luminescence; at 10 µM; active compounds read high
[4] = viability of HCT116 without oncogenic beta-catenin – human colon tumor cells, pilot screen (AID 823); conditions: HCT116 beta-catenin knockout viability, CellTiter-Glo, 60 h; at 10 µM; active compounds read low;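 note: 0% = wells killed by 20 µM Hyamine and 100% = untreated DMSO cell wells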
[5] = viability of PTEN-null HCT116 cells – cell-based, HCT116 clonal line, CellTiter-Glo, pilot screen (AID 824;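 active = viability at or below 27.92% in each of two runs, the all-compound median minus 4 SD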;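 note: 0% = 20 µM Hyamine control and 100% = vehicle cell control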); conditions: HCT116 PTEN-deleted viability, 60 h, at 10 µM, active compounds read low
[6] = RAM pathway blockade in budding yeast – dse1pr::URA3 reporter, 5-FOA selection, pilot screen (AID 869;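 active = inhibition over a set limit, the all-compound mean plus 3 SD, in both replicate runs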;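 note: 0% = DMSO wells with no growth and 100% = 10 µM 1-NA-PP1 with full growth; RAM network block rescues cells from 5-FOA so hits raise OD615 growth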); conditions: S. cerevisiae dse1pr::URA3 5-FOA growth, OD615, 2 d; at 10 µM; active compounds read high; strain carries analog-sensitive mutant Cbk1 kinase
[7] = RAM signaling pathway blockade in yeast – S. cerevisiae, Pdr1DBD-CYC8 efflux-inhibited sensitized strain, primary screen (AID 1298;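 active = RAM network inhibition above 8.4% in each of two replicates, 3 SD over the compound average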;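 note: 0% = DMSO untreated cells without growth and 100% = 10 µM 1-NA-PP1 full growth; higher means more yeast growth rescued from 5-FOA killing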); conditions: S. cerevisiae cbk1-as DSE1-URA3 strain, 5-FOA growth OD615, 2 d; at 50 µM; active compounds read high

| SMILES | growth inhibition [1] | growth inhibition [2] | viability increase [3] | viability [4] | viability [5] | inhibition [6] | RAM network inhibition [7] |
| --- | --- | --- | --- | --- | --- | --- | --- |
| CCCOc1ccc(C2c3c(oc4cc(C)c(C)cc4c3=O)C(=O)N2CCCN2CCOCC2)cc1 (stereo not drawn) | 8% | 1.72% | -2.28% | 81.9% | 89% | 0.075% | 0.73% |
| N#Cc1nc(COc2ccc(Br)cc2)oc1N1CCCCCC1 | -13.1% | 3.57% | 4.39% | 62.4% | 67.5% | 2.33% | 7.31% |
| COc1ccc(Cl)cc1C(=O)NCC(C)C | 6.51% | 8.17% | -0.38% | 95.7% | 90.4% | 2.71% | 4.05% |
| O=C(Cn1ncc2c1-c1ccccc1OC2)Nc1ccc(S(=O)(=O)N2CCCCC2)cc1 | 0.515% | -5.21% | -2.69% | 90.7% | 84.8% | 0.655% | 4.53% |
| CCOC(=O)CSC1=C(C#N)C(c2ccccc2OC)CC(=O)N1 (stereo not drawn) | -14% | -1.51% | -6.53% | 27.5% | 27.4% (active) | 0.27% | -0.77% |
| O=C(Cn1cc2c(n1)CCCC2)NCc1cccc(Cl)c1 | 4.46% | 5.37% | -0.45% | 107% | 99.3% | 1.62% | 3.09% |
| O=C(NCCN1CCOCC1)NC1(C(F)(F)F)Oc2ccccc2O1 | -11% | 4.58% | -4.99% | 76.3% | 84.5% | 0.645% | 0.82% |
| O=c1nc2scc(-c3ccccc3)n2c2ccccc12 | -14.7% | -0.83% | -2.24% | 94.1% | 97.1% | 4.32% | 7.95% |
| Cn1c(=O)c2c(SCc3cccnc3)nc(C3CC3)nc2n(C)c1=O | 1.77% | -1.23% | 0.27% | 94.5% | 83.4% | -0.18% | -1.65% |
| Cc1c(NC(=O)CCCCCN2C(=O)C3C4C=CC(C4)C3C2=O)c(=O)n(-c2ccccc2)n1C (stereo not drawn) | 5.03% | 5.79% | -0.51% | 103% | 100% | 0.685% | 2.6% |
| CCc1cccc(OCC(=O)Nc2ccc(S(=O)(=O)Nc3onc(C)c3C)cc2)c1 | -13.4% | 8.17% | -1.89% | 98.7% | 97% | -0.085% | 1.89% |
| CCc1nnc(SCc2ccc(OC)c(Br)c2)n1N | 6.13% | -2.06% | -0.5% | 104% | 98.9% | 0.21% | 2.41% |
| N#CCC(=O)Nc1sc2c(c1C(N)=O)CCCC2 | -12.7% | -7.35% | -1.93% | 97.5% | 99.9% | 3.18% | 0.67% |
| CCOCCCNC(=O)C(c1ccc(Cl)cc1)N1CCN(C(=O)c2ccco2)CC1 (stereo not drawn) | -19.4% | -17.1% | -2.12% | 101% | 96.2% | 2.34% | 5.86% |
| COCCN1Cc2cccc(C(=O)NCc3cccnc3)c2C1=O | 3.25% | 10.2% | 0.03% | 111% | 101% | 3.75% | 0.51% |
| COc1ccccc1CNC(=O)CS(=O)Cc1nc(-c2ccccc2C)oc1C (stereo not drawn) | -4.17% | 12.7% | -0.18% | 101% | 93.4% | 1.66% | 2.33% |
| CC1Cc2nc(SCC(=O)NCc3ccco3)n(-c3ccccc3)c(=O)c2S1 (stereo not drawn) | -6.6% | -7.02% | -4.56% | 103% | 99% | 0.405% | 6.31% |
| CCCS(=O)(=O)N1CCn2c(nc3ccccc32)C1 | 0.585% | -2.62% | -0.37% | 106% | 102% | 2.19% | 2.93% |
| Oc1ccccc1-c1nnc(COc2ccccc2)o1 | -1.18% | 14.6% | -1.43% | 72.2% | 75.5% | 1.24% | 5.2% |
| CCOc1ccc(-c2nnc3ccc(SCC(=O)N4CCCCC4)nn23)cc1 | -0.225% | 9.67% | -4.24% | 110% | 101% | 2.06% | 1.25% |
| CCCN1C(=O)c2cc(C(=O)NCc3cccs3)ccc2C1O (stereo not drawn) | -5.98% | -16.4% | -0.99% | 107% | 96.7% | 1.94% | -0.69% |
| COc1ccc(-c2cn3c(C)c(C(=O)N4CCCc5ccccc54)sc3n2)cc1 | 0.505% | 24.2% | -3.31% | 64.9% | 65.6% | 0.565% | 3.08% |
| COC(=O)c1ccc(OC(=O)c2nn(C)cc2Cl)c(OC)c1 | -0.14% | 10.2% | -5.78% | 101% | 95.5% | -0.22% | -0.57% |
| CCc1ccc(N(CC(=O)NC2CCCCC2)S(=O)(=O)c2c(C)noc2C)cc1 | -9.43% | -2.85% | -1.23% | 92.2% | 92.3% | 2.05% | 4.91% |
